According to ChEMBL document CHEMBL1144476, “Phenolic hydrazones are potent inhibitors of macrophage migration inhibitory factor proinflammatory activity and survival improving agents in sepsis” (J Med Chem, 2007):

What was measured:
[1] = species: Mus musculus; assay: Inhibition of LPS-induced TNFalpha release in […] macrophages after 16 hrs; format: functional
Summary of the method: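 […] macrophages (10⁵ cells) given compound at 0.01–100 μM 30 min before LPS stimulation; 16 h incubation, then TNF measured in culture supernatants by ELISA. Mean ± S.D, n=3.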

[2] = target: T1, Macrophage migration inhibitory factor (Homo sapiens, UniProt P14174); assay: Inhibition of MIF tautomerase activity by spectrophotometric assay
T1 sequence (P14174 whole entry): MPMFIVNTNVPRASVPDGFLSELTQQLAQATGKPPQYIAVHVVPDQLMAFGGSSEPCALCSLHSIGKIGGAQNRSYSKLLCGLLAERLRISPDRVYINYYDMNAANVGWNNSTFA

[3] = tested on: Mus musculus; assay: Survival of CLP-induced BALB/c mouse at 4 mg/kg, ip after 3 days; format: functional; details: 72 h, route intraperitoneal
Summary of the method: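 Male Balb/C mice (~8 weeks) given cecal ligation with a single 22G puncture under ketamine/xylazine anaesthesia. Subcutaneous antibiotic and saline resuscitation were given right after surgery. Dosing was 4 mg/kg intraperitoneally in 20% DMSO/80% saline, started 24 h post-CLP and repeated twice daily on days 2 and 3. The vehicle group was handled the same way. Survival was scored with n=13 per group.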

| IC50 [2] [µM] | SMILES | Activity [1] | survival at 4 mg/kg [3] [%] |
| --- | --- | --- | --- |
| 0.22 | COc1ccc(N/N=C/c2ccc(O)c(Cl)c2)cc1 |  |  |
| 43 | CN/N=C/c1ccc(O)cc1 |  |  |
| > 500 | N/N=C/c1ccc(O)cc1 |  |  |
| 300 | CN(/N=C/c1ccc(O)cc1)c1ccccc1 |  |  |
| 2.6 | Oc1ccc(/C=N/Nc2ccccc2)cc1 |  |  |
| 0.48 | COc1ccc(N/N=C/c2ccc(O)cc2)cc1 |  |  |
| 0.33 | COc1ccc(N/N=C/c2ccc(O)c(Br)c2)cc1 |  |  |

| SMILES | IC50 [2] [µM] | Activity [1] | survival at 4 mg/kg [3] [%] |
| --- | --- | --- | --- |
| COc1ccc(N/N=C/c2ccc(O)c(F)c2)cc1 | 0.13 | Dose-dependent effect | 65 |
| CC(C)(C)OC(=O)N/N=C/c1ccc(O)cc1 | 5.5 |  |  |
| O=C(N/N=C/c1ccc(O)cc1)OCc1ccccc1 | 10 |  |  |
| COc1ccc(COC(=O)N/N=C/c2ccc(O)cc2)cc1 | 8 |  |  |
| CCOC(=O)N/N=C/c1ccc(O)cc1 | 43 |  |  |
| COC(=O)N/N=C/c1ccc(O)cc1 | 55 |  |  |
